ChEMBL document CHEMBL1135390, “Inotropic activity of hydroindene amidinohydrazones” (2002)

How the values were obtained:
Cavia porcellus [1] = species: Cavia porcellus; assay: Inotropic activity on cardiac frequency on spontaneously beating guinea pig right atria, (from basal frequency).; assay type: functional, Heart
Method in brief: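 Isolated guinea pig right atrium, beating spontaneously, in oxygenated (95% O2/5% CO2) Tyrode-type solution at 34 °C. Resting tension 1 g, 60 min equilibration. Rate recorded isometrically via force transducer. Cumulative concentrations 10^-7 to 5×10^-4 M added at 30 min intervals, from DMSO stock (1% DMSO final in bath). Expressed as % of pre-drug control. Mean of at least five experiments.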

Cavia porcellus [2] = species: Cavia porcellus; assay: Inotropic activity on electrically driven isolated Guinea pig atria; assay type: functional
Method in brief: (§1)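 Isolated guinea pig left atrium paced at 1 Hz via bipolar platinum electrodes (1 ms pulses, twice threshold voltage), in oxygenated (95% O2/5% CO2) Tyrode-type solution at 34 °C. Resting tension 1 g, 60 min equilibration. Isometric contraction amplitude measured. Cumulative 10^-7 to 5×10^-4 M at 30 min intervals, 1% DMSO final. Expressed as % of pre-drug control. Mean of at least five experiments.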

Cavia porcellus [3] = species: Cavia porcellus; assay: Inotropic activity on electrically driven isolated Guinea pig left atria, (from basal force).; assay type: functional; method in brief: as §1
[4] = Cavia porcellus, Heart, read-out: Emax
[5] = Cavia porcellus, read-out: Emax

Row | SMILES | Emax (Cavia porcellus [1]) [%] | concentration at Emax (Cavia porcellus [2]) [mM] | Emax (Cavia porcellus [3]) [%] | Emax (Cavia porcellus [1]; [4]) [%] | Emax (Cavia porcellus [3]; [5]) [%]
1 | C[C@]12CC/C(=N\N=C(N)N)C=C1CC[C@@H]2/C=N/N=C(N)N (stereo in doubt; 30) | -5.1 | 0.3 | 170 | – | –
2 | C[C@H]1O[C@@H](O[C@H]2[C@@H](O)C[C@H](O[C@H]3[C@@H](O)C[C@H](O[C@H]4CC[C@@]5(C)[C@H](CC[C@@H]6[C@@H]5C[C@@H](O)[C@]5(C)[C@@H](C7=CC(=O)OC7)CC[C@]65O)C4)O[C@@H]3C)O[C@@H]2C)C[C@H](O)[C@@H]1O [DIGOXIN] | – | 0.001 | – | -28.3 | 103
3 | C[C@]12CC/C(=N\N=C(N)N)C[C@@]1(O)CC[C@@H]2/C=N/N=C(N)N | – | 0.3 | – | -15 | -59
4 | C[C@]12CC/C(=N\N=C(N)N)C=C1CC[C@@H]2/C=N/N=C(N)N (stereo in doubt; 3) | -5.4 | – | 132 | – | –
5 | C[C@]12CC/C(=N\N=C(N)N)C=C1CC[C@@H]2CN1C(=O)c2ccccc2C1=O | – | 0.1 | – | -18 | 86
6 | C[C@]12CC/C(=N\N=C(N)N)C=C1CC[C@@H]2CN | – | 0.3 | – | -16 | 46
7 | C[C@]12CC/C(=N\N=C(N)N)C=C1CC[C@@H]2CO | – | 0.3 | – | 22 | -47
8 | COC(=O)/C=C\[C@H]1CCC2=C/C(=N/N=C(N)N)CC[C@@]21C | – | 0.3 | – | -54 | -76
9 | C[C@]12CC/C(=N\N=C(N)N)C=C1CC[C@@H]2/C=C/[N+](=O)[O-] | – | 0.3 | – | -1.7 | 128
10 | CC1=C2CC[C@@H](/C=N/N=C(N)N)[C@@]2(C)CC/C1=N\N=C(N)N | – | 0.3 | – | 33.7 | 129
11 | C[C@]12CC[C@H]3[C@@H](CC[C@]4(O)C[C@@H](O)CC[C@]34C=O)[C@@]1(O)CC[C@@H]2C1=CC(=O)OC1 [STROPHANTHIDIN] | – | 0.001 | – | 80.4 | 122
12 | COC(=O)/C=C/[C@H]1CCC2=C(C)/C(=N/N=C(N)N)CC[C@@]21C | – | 0.3 | – | -0.2 | -41
13 | CC1=C2CC[C@H](/C=N/N=C(N)N)[C@@]2(C)CC/C1=N\N=C(N)N | – | 0.3 | – | 4.2 | 108
14 | COC(=O)/C=C/[C@H]1CCC2=C/C(=N/N=C(N)N)CC[C@@]21C | – | 0.3 | – | 13.2 | -67
